zVAD death inh – L929 zVAD cell death inhibition. L929 zVAD necroptosis rescue, ATP luminescence, 24 h; with zVAD 60 µM. viability rescue, % at 10 µM. 220,000 compounds, 0.38% hits;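 active = activation, scaled between plate controls, above about 75%, limit read from the data; inactive = activation under that limit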;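 also: 0% = zVAD with DMSO and 100% = DMSO alone without zVAD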
TNF death inh – TNF-alpha cell death inhibition in Jurkat FADD-/- cells; AID 463075; 220,000 compounds, 0.068% hits; activation (protection from cell death), % at 10 µM; Jurkat FADD-/- TNF necroptosis rescue, ATP luminescence, 24 h; 0 = TNF only, 100 = no-TNF cells;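 active = activation, meaning protection from cell death, of at least 50% relative to plate controls; inactive = activation below 50%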;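 also: necroptosis triggered by 40 ng/mL TNF-alpha added together with compound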
TNAP inh no acc – TNAP (human) inhibition, acceptor-free conditions; 200,000 compounds, 0.26% hits; purified TNAP, CDP-star luminescence, 30 min; AID 1012; inhibition, % at 20 µM; P05186;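 active = tissue-nonspecific alkaline phosphatase inhibition above about 50% at 20 µM in the single-dose screen, limit read from the data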;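 also: 0% = DMSO negative control and 100% = EDTA positive control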
Target sequence (P05186 whole entry, looked up): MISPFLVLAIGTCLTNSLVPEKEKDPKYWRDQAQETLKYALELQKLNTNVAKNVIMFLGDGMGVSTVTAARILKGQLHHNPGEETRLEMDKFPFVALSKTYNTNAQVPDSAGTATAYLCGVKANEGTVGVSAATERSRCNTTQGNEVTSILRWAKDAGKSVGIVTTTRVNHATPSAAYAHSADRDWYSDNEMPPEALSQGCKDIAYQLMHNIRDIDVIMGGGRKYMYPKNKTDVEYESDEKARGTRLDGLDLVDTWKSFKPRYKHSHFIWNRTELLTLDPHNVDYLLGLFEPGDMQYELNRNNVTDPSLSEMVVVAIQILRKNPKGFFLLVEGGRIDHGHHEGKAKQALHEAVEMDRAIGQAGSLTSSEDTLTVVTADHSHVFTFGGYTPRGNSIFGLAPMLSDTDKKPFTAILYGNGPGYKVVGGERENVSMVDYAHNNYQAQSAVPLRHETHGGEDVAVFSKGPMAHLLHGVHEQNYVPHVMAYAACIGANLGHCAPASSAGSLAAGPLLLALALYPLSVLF
SDO1 yeast rescue – compounds rescuing growth of sdo1-depleted yeast, bone marrow failure model; z-score at 10 µM; S. cerevisiae sdo1-depleted JHY4D growth rescue, OD600 30 h; active compounds read high; pdr5 snq2 efflux-pump mutant strain; 140,000 compounds, 0.21% hits;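 active = z-score above 3 at both the 24 hr and the 30 hr optical density reads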;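 also: z-score against mean and SD of all compound wells on the same plate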
TNAP inh hi DEA – inhibitors of human TNAP at high phosphate acceptor concentration; purified TNAP, CDP-star luminescence, 1 M DEA; P05186; 200,000 compounds, 0.03% hits; inhibition, % at 20 µM;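 active = over 50% inhibition of tissue-nonspecific alkaline phosphatase at 20 µM in the single-dose screen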;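 also: plate controls were DMSO wells for no effect and EDTA-quenched wells as full inhibition for full effect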
TNAP act hiacc – TNAP (human) activation, high acceptor | P05186 | purified TNAP, CDP-star luminescence, 1 M DEA, 30 min; active compounds read high; 0 = EDTA background, 1 = DMSO-only activity | 200,000 tested, under 10 active | activation factor at 20 µM;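 active = activation factor at least 2 at 20 µM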
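Test system – human TNAP · Doses – 20 µM single point · Incubation – 30 min, room temperature · Signal – luminescent substrate turnover signal · Read-out basis – activation factor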
SDO1 rescue DR – SDO1-depleted yeast growth rescue confirmation; 440 compounds, 44% hits; S. cerevisiae JHY4D (SDO1-depleted) growth rescue, OD600, 30 h; active compounds read high; efflux-deficient strain, SNQ2 and PDR5 mutated; OD recovery (no concentration beside the values); shares compounds with SDO1 yeast rescue;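 active = yeast growth recovered at 30 hours, either rising with dose fitted slope above 0.001 or with average optical density gain above 0.07, some results past the limit were not filed as active; inactive = growth falling with dose or no effect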;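 also: gain in OD600 from 0 h to 30 h averaged across all seven doses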
An asterisk follows results filed as active; . = no result shown. Shown are actives, neighbours in structure and some others; about 0.81% of the full set was active somewhere.

SMILES | zVAD death inh | TNF death inh | TNAP inh no acc | SDO1 yeast rescue | TNAP inh hi DEA | TNAP act hiacc | SDO1 rescue DR
N#Cc1cc2c(nc1SCC(=O)Nc1sc3c(c1C#N)CCC3)CCC2 | 0.7 | 4.3 | -7.5 | 1.12 | 5.6 | 0.9 | 0.0241
COc1ccc(S(=O)(=O)N2CCCC(C(=O)Nc3cccc(C(C)=O)c3)C2)cc1 (stereo unspecified) | 0.0 | -0.7 | 5.8 | 1.77 | -0.7 | 1 | 0.0502
CCOc1ccc(NC(=O)N2CCC(C(N)=O)(N3CCCCC3)CC2)cc1 | 0.2 | -2.5 | -12.6 | 13.1* | -8.4 | 1.1 | 0.0655
CSCCC(NS(=O)(=O)c1ccc(Cl)cc1)C(=O)OCC(=O)c1c(C)[nH]c2ccccc12 (stereo unspecified) | 1.2 | 1.3 | -9.7 | 6.22* | -4.1 | 1 | 0.053
CCN1CCN(Cc2ccc(NC(=O)c3ccc(C)c(NC(=O)c4ccno4)c3)cc2C(F)(F)F)CC1 | 74.6 | 9.9 | . | . | . | . | .
CC(C)c1nnc(N2C(=O)c3oc4ccccc4c(=O)c3C2c2ccco2)s1 (stereo unspecified) | -0.3 | -1.4 | -0.1 | 0.72 | 2.5 | 1 | 0.0768*
S=c1sc2c(N3CCOCC3)ncnc2n1-c1ccccc1 | -0.1 | 0.0 | -7.7 | 7.63* | -2.9 | 1 | 0.0293
Cc1nnc(NC(=O)C2COc3ccccc3O2)s1 (stereo unspecified) | 3.1 | 38.4 | -10.9 | 0.58 | -8.6 | 1.1 | .
COCCN1C(=O)C(O)=C(C(=O)c2ccco2)C1c1cccc(Oc2ccccc2)c1 (stereo unspecified) | -0.3 | -3.5 | -1.7 | 9.03* | -1.2 | 1 | 0.0761*
COc1ccccc1/C=C/C(=O)NC(=S)Nc1ccc(S(=O)(=O)N(C)c2ccccc2)cc1 | -0.3 | -0.8 | 2.4 | 2.02 | 4.0 | 1 | 0.0473
COC(=O)c1ccc2c(=O)n(-c3ccccc3F)c(=S)[nH]c2c1 | -0.6 | 0.0 | -8.0 | . | -0.1 | 1 | .
C/C(=N\NC(=O)OC(C)(C)C)c1cccc([N+](=O)[O-])c1 | 0.5 | 3.1 | 0.8 | 0.34 | -1.8 | 1 | .
O=C(O)CNC(=S)N(Cc1ccccc1)Cc1cccnc1 | 1.5 | -0.4 | -6.2 | . | -5.5 | 1.1 | .
Cc1ccccc1N1CCN(Cc2c[nH]c3ccccc23)CC1 | 1.1 | 3.3 | -1.6 | 7.55* | -0.2 | 1 | 0.0619
COc1ccc(CCNC(=O)c2cc(-c3ccc(C)c(C)c3O)n[nH]2)cc1OC | 0.0 | 1.9 | 0.6 | 2.32 | -0.4 | 1 | 0.0529
Cc1cccc(NC(=O)Nc2cccc(C)n2)n1 | 2.3 | -0.8 | -10.7 | -0.53 | -4.1 | 1 | .
O=[N+]([O-])c1ccc(/C=N/NC2=NS(=O)(=O)c3ccccc32)cc1 | -0.2 | 0.0 | 1.5 | . | 6.0 | 0.9 | .
COC(=O)c1sc(NC(=O)c2ccco2)nc1C | 2.7 | -5.4 | -14.7 | -1.17 | -7.4 | 1.1 | .
COc1ccc(C(=O)N2CCN=C2SCc2cccnc2)cc1OC | 1.3 | -2.0 | -15.3 | 1.99 | -6.3 | 1.1 | 0.0423
COc1ccc2c(-c3cc4ccc(OCc5ccc(F)cc5)cc4oc3=O)cc(=O)oc2c1 | 0.9 | 2.5 | -11.8 | 16.3* | -0.3 | 1 | 0.032
CCCn1c(=O)c(-c2nc3ccccc3[nH]2)c(O)c2ccccc21 | 71.4 | -0.1 | -31.3 | . | -6.2 | 1.1 | .
COc1cc(C(=O)N2CCC(C(=O)Nc3cccc(C(C)=O)c3)CC2)cc(OC)c1OC | 1.5 | 0.4 | -17.4 | 2.8 | -8.9 | 1.1 | 0.0591
COC(=O)c1ccc2[nH]c(C)cc(=O)c2c1 | 0.6 | 0.1 | -9.3 | 5.96* | -3.4 | 1 | 0.0388
CCN1C(=O)C(O)(CC(=O)c2ccc(-n3cccc3)cc2)c2ccccc21 (stereo unspecified) | 4.8 | 1.3 | -3.0 | 3.03* | -1.0 | 1 | 0.101*
Cn1ccnc1Sc1ccc(/C=N/NC(=O)c2ccccc2O)cc1[N+](=O)[O-] | 0.1 | 2.5 | -18.5 | 0.42 | 0.1 | 1 | .
c1ccc(-c2ccc(-c3nccc4ccccc34)[nH]2)cc1 | 0.9 | -5.5 | . | . | . | . | .
